# Measurements as given in ChEMBL document CHEMBL1828548, “Synthesis and pharmacological evaluations of novel 2H-benzo[b][1,4]oxazin-3(4H)-one derivatives as a new class of anti-cancer agents” (2011).
# Experiments:
# Assay type in all cases: functional
# [1] = test system: DLD-1; assay: Cytotoxicity against human DLD1 cells assessed as cell viability at 20 uM after 3 days by colorimetric MTT assay; conditions: DLD-1, 72 h, read-out: Activity
# In short: (§1)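 A549 and DLD-1 cells from ATCC, grown as recommended, were seeded at 5000 cells/well the day before dosing. They were exposed for 3 days in medium with 5% FBS to compound diluted from 20 mM DMSO stocks (final up to 20 µM, 0.1% v/v DMSO). Cells then received 0.5 mg/mL MTT for 4 h, formazan was dissolved in 10% SDS/10 mM HCl, and A595 was read. Viability is % of 0.1% DMSO control; two experiments, triplicate points.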
# [2] = test system: DLD-1; assay: Cytotoxicity against human DLD1 cells assessed as cell viability at 1 uM after 3 days by colorimetric MTT assay; conditions: DLD-1, 72 h, read-out: Activity; in short: as §1
# [3] = test system: A549; assay: Cytotoxicity against human A549 cells assessed as cell viability at 20 uM after 3 days by colorimetric MTT assay; conditions: A549, 72 h, read-out: Activity; in short: as §1
# [4] = test system: MV4-11; assay: Cytotoxicity against human MV4-11 cells assessed as cell viability at 20 uM after 3 days by colorimetric MTT assay; conditions: MV4-11, 72 h, read-out: Activity
# In short: (§2)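 MV4-11 leukemia cells from ATCC, grown as recommended, were plated at 40,000 cells/well immediately before treatment. They were cultured 3 days in 5% FBS medium with compound from 20 mM DMSO stocks diluted in RPMI (final ≤20 µM, 0.1% v/v DMSO). MTT (0.5 mg/mL, 4 h) was followed by SDS/HCl solubilization and absorbance at 595 nm. Percent viability is relative to DMSO-treated controls; run twice in triplicate.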
# [5] = test system: MV4-11; assay: Cytotoxicity against human MV4-11 cells assessed as cell viability at 1 uM after 3 days by colorimetric MTT assay; conditions: MV4-11, 72 h, read-out: Activity; in short: as §2
# [6] = test system: A549; assay: Cytotoxicity against human A549 cells assessed as cell viability at 1 uM after 3 days by colorimetric MTT assay; conditions: A549, 72 h, read-out: Activity; in short: as §1
# [7] = test system: DLD-1; assay: Cytotoxicity against human DLD1 cells assessed as cell viability at 10 uM after 3 days by colorimetric MTT assay; conditions: DLD-1, 72 h, read-out: Activity; in short: as §1
# [8] = test system: MV4-11; assay: Cytotoxicity against human MV4-11 cells assessed as cell viability at 10 uM after 3 days by colorimetric MTT assay; conditions: MV4-11, 72 h, read-out: Activity; in short: as §2
# [9] = test system: A549; assay: Cytotoxicity against human A549 cells assessed as cell viability at 10 uM after 3 days by colorimetric MTT assay; conditions: A549, 72 h, read-out: Activity; in short: as §1
Compound,viability at 20 µM [1] [%],viability at 1 µM [2] [%],viability at 20 µM [3] [%],viability at 20 µM [4] [%],viability at 1 µM [5] [%],viability at 1 µM [6] [%],viability at 10 µM [7] [%],viability at 10 µM [8] [%],viability at 10 µM [9] [%]
O=C1COc2ccc(-c3[nH]c(-c4ccccc4)nc3-c3ccccc3)cc2N1,47.3,98.2,58.5,7.6,105,95.6,–,–,–
O=C1COc2ccc(-c3[nH]c(-c4ccc(Cl)cc4Cl)nc3-c3ccccc3)cc2N1,61.9,97.8,68.3,41.1,109,97.4,–,–,–
O=C1COc2ccc(-c3[nH]c(-c4ccc(F)cc4)nc3-c3ccccc3)cc2N1,29.5,94.8,37.5,1.1,108,97.1,–,–,–
COc1ccc(-c2nc(-c3ccccc3)c(-c3ccc4c(c3)NC(=O)CO4)[nH]2)cc1,19.1,96,38.1,1.2,108,101,–,–,–
O=C1COc2ccc(-c3[nH]c(-c4c[nH]c5ncccc45)nc3-c3ccccc3)cc2N1,53.5,97.7,86.8,8.9,111,100,–,–,–
O=C1COc2ccc(-c3[nH]c(-c4ccc(C(F)(F)F)cc4)nc3-c3ccccc3)cc2N1,12.1,95,21.7,0.6,111,103,–,–,–
O=C1COc2ccc(-c3nn(-c4ccccc4)cc3-c3ccccc3)cc2N1,47.7,77,59.7,97.9,117,92.2,–,–,–
Cc1ccccc1-n1cc(-c2ccccc2)c(-c2ccc3c(c2)NC(=O)CO3)n1,62.9,92.2,85.3,54.2,99.4,94.8,–,–,–
O=C1COc2ccc(-c3nn(-c4ccc(Br)cc4)cc3-c3ccccc3)cc2N1,54.2,66.4,58.8,91.5,108,81.5,–,–,–
O=C1COc2ccc(-c3nn(-c4ccc(Cl)cc4)cc3-c3ccccc3)cc2N1,47.1,61.9,52.4,91.9,108,84.4,–,–,–
O=C1COc2ccc(-c3nn(-c4ccc(F)cc4)cc3-c3ccccc3)cc2N1,45.2,64.4,56.4,92.6,107,78.2,–,–,–
O=C1COc2ccc(-c3nn(-c4cc(Cl)cc(Cl)c4)cc3-c3ccccc3)cc2N1,52.2,90.3,70.2,50.5,105,93.1,–,–,–
COc1ccc(-n2cc(-c3ccccc3)c(-c3ccc4c(c3)NC(=O)CO4)n2)cc1,35.6,92.2,42.6,59.9,106,95.6,–,–,–
C#Cc1cccc(Nc2ncnc3cc(OCCOC)c(OCCOC)cc23)c1 [ERLOTINIB],–,85.7,–,–,98.3,83,55.4,16.8,68.5
COc1cc2ncnc(Nc3ccc(F)c(Cl)c3)c2cc1OCCCN1CCOCC1 [GEFITINIB],–,87,–,–,92.4,84.4,65.7,7,61.5
Cc1ccc(NC(=O)c2ccc(CN3CCN(C)CC3)cc2)cc1Nc1nccc(-c2cccnc2)n1 [IMATINIB],–,89.9,–,–,105,108,91.5,82,98.6
CNC(=O)c1cc(Oc2ccc(NC(=O)Nc3ccc(Cl)c(C(F)(F)F)c3)cc2)ccn1 [SORAFENIB],–,93.4,–,–,1.6,103,28,0.7,28.6
CCN(CC)CCNC(=O)c1c(C)[nH]c(/C=C2\C(=O)Nc3ccc(F)cc32)c1C [SUNITINIB],–,92.9,–,–,1.4,102,52.7,0.5,37.4
COc1cc2/c(=N/c3ccc(Br)cc3F)nc[nH]c2cc1OCC1CCN(C)CC1 [VANDETANIB],–,88.6,–,–,84.1,88.7,37.9,1.6,41.7
